PubChem BioAssay AID463104 (Sanford-Burnham Center for Chemical Genomics, 2010)
Screen size: about 330,000 compounds; about 1,100 (0.33%) were called active. What follows is part of a selection rich in actives, with near analogues and random picks from the rest. A number with no mark means an inactive call.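 Rule for the calls: active = versus positive control, 20 µM dose yields 30% or more activation; inactive = the rest.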

Experiment: IRE1-XBP1 pathway stimulators – cell-based, CHO-XBP1 luciferase reporter, luminescence, uHTS, primary screen (AID 463104);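 note: 100% = tunicamycin at 10 µg/mL and 0% = DMSO only wells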
Details: IRE1-XBP1 UPR activation, at 20 µM, active compounds read high, percent of tunicamycin response, DMSO as zero
Outline: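 Assay system: IRE1-XBP1 luciferase reporter CHO line. Input: 1000 cells/well. Buffer or medium: F12 with 10% serum. Doses: 20 µM, 1% DMSO. Times: overnight seeding at 37 °C, 6 h compound treatment at 37 °C. Technique: Steady-Glo luciferase glow luminescence, 10 min after reagent addition.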
Molecule `CCOC(=O)c1c(N)n(Cc2ccccc2)c2nc3ccccc3nc12` has an activation of 2.64%. For `COc1cc(Cn2c(N)c(C(=O)NCc3ccco3)c3nc4ccccc4nc32)cc(OC)c1OC`, the activation was 35.8% (active). Molecule `CNC(=O)O/N=C(\N)Cc1csc2ccc(Cl)cc12` has an activation of 0.76%. `COC(=O)C1=C(c2ccccc2)C[C@@H]2CC[C@H]1N2C(=O)NCc1ccco1` gave an activation of 1.2%. For `CC(C(=O)Nc1ccc(Cl)cc1Cl)N1CC=C(c2ccccc2)CC1` (stereo not given), the activation was -1.2%.
